This series can be described thus: Toxicity liver stage against HepG2, at 10uM. The class given is cell-based. Details: test concentration 10 uM, cell line HepG2-A16-CD81EGFP. Conditions: human, HepG2-A16-CD81EGFP cells; read-out: INHIBITION
The procedure, abridged:
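Uninfected HepG2-A16-CD81EGFP cells, 3 × 10^3 per well, 1536-well, plated on prespotted compound at 10 μM final, parasite-free screening media added to match infected plates; puromycin 10 μM positive, DMSO 0.5% negative; run in parallel with 48 h PbLuc assay at 37 °C, 5% CO2; viability by CellTiter-Glo luminescence, normalized to controls.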
`COc1ccccc1C1=NOC(CC2(C(=O)NCCO)CCOCC2)C1` (centres undefined): the cytotoxicity at 10 µM is -26.2%.

For `CCS(=O)(=O)N1CC(c2nc(-c3cccs3)no2)C1`, the cytotoxicity at 10 µM is -7.3%.

Turning to `O=C(Cc1ccccn1)N1CCC2(CC1)CN(c1ncccn1)CCO2`, the cytotoxicity at 10 µM was -74.3%.

In the case of `CC1=C(CCN2CCCC(O)C2)C(C)(C)CCC1` (centres undefined), the cytotoxicity at 10 µM stood at 3.43%.

As to `CSCCN1C(=O)CC(C)(c2ccc(Br)cc2)C1=O` (centres undefined), the cytotoxicity at 10 µM is -8.98%.

As for `CC(=O)N1CCN(CCNS(=O)(=O)c2cc(F)ccc2C)CC1`, the cytotoxicity at 10 µM is 5.42%.

As for `Cc1ccc(C(CC(=O)O)NC(=O)CCc2cccs2)cc1` (centres undefined), the cytotoxicity at 10 µM was -4.32%.

`Cc1n[nH]c(C)c1CC(=O)N1CCC(O)(CN2CCOCC2)C1` (centres undefined): the cytotoxicity at 10 µM was found to be 3.1%.

For `Cc1nc(N2CCOc3ccc(CO)cc3C2)c2c(C)noc2n1`, the cytotoxicity at 10 µM amounted to 2.18%.

On to `OC1(CN2CCCCC2)CCN(c2nccc(C(F)(F)F)n2)C1` (centres undefined), for which the cytotoxicity at 10 µM is -7.07%.

For `CCCc1nc(N2CCN(Cc3ccccn3)CC2)c2cnn(C)c2n1`, the cytotoxicity at 10 µM turned out to be 1.89%.

Regarding `OCCNc1nc(Nc2ccccc2)c2nccnc2n1`, the cytotoxicity at 10 µM is 3.72%.

Take `Cc1cccnc1NC(=O)N(CCO)Cc1ccsc1`: the cytotoxicity at 10 µM was -11.3%.

For the compound `Cc1nc(CC(=O)N2CCCN(c3ccc(C#N)cc3)CC2)cs1`, the cytotoxicity at 10 µM worked out at 2.37%.

In the case of `O=C1NCC(C(=O)Nc2ncc(Cc3ccc(F)cc3)s2)N1` (centres undefined), the cytotoxicity at 10 µM was 0.639%.

On to `Cc1ccc(-c2cc(CNC(=O)NC3CCCCNC3=O)on2)cc1` (centres undefined), for which the cytotoxicity at 10 µM is -145%.

On to `c1cnc(N2CCCC3(CCN(Cc4cccs4)C3)C2)nc1` (centres undefined), for which the cytotoxicity at 10 µM amounted to 2.58%.

Turning to `Cc1cccc(S(=O)(=O)NC(=O)CCc2cscn2)c1`, the cytotoxicity at 10 µM is 0.983%.

In the case of `NC(=O)c1cccc(CN2CCc3c(ncn3C3CC3)C2)c1`, the cytotoxicity at 10 µM is -4.6%.

`Cc1nn(C)c(C)c1C1CCCN1Cc1cccc(OCC(N)=O)c1` (centres undefined): the cytotoxicity at 10 µM was -0.192%.

With `O=C(CCOc1ccc(Cl)cc1)NCCCn1cccn1`, the cytotoxicity at 10 µM is -12.1%.

On to `Cc1csc(N2CCCN(C(=O)C3(C#N)CCCC3)CC2)n1`, for which the cytotoxicity at 10 µM was -1.01%.

As for `c1ccc2sc(NCC3(N4CCOCC4)CCSC3)nc2c1` (centres undefined), the cytotoxicity at 10 µM is 0.375%.

On to `CC(=O)c1ccc(F)cc1-c1cc(NCCO)nc2[nH]ccc12`, for which the cytotoxicity at 10 µM is -5.72%.

Take `Cc1nc(CN2CCCC(c3nccs3)C2)cs1` (centres undefined): the cytotoxicity at 10 µM worked out at 2.3%.

With `CN(C)[C@@H]1CCN(C(=O)c2ccsc2)[C@H]1Cc1cccnc1`, the cytotoxicity at 10 µM is -66.7%.

As to `Cn1cc(N2CC3(COCCN(Cc4nccs4)C3)OCC2=O)cn1` (centres undefined), the cytotoxicity at 10 µM is -79.9%.

For `CN1CCN(Cc2cn3c(n2)CN(Cc2ccncc2)CC3)CC1`, the cytotoxicity at 10 µM is -94.8%.

Turning to `Cc1cnc(CN(Cc2ccc(C#N)cc2F)C2CCN(C)C2)o1` (centres undefined), the cytotoxicity at 10 µM worked out at 0.172%.

Regarding `CS(=O)(=O)c1cccc(C(=O)N2CCCC(n3cccn3)C2)c1` (centres undefined), the cytotoxicity at 10 µM was -8.77%.

Regarding `CCC(C(=O)NCc1cc(N2CCOCC2)ncn1)n1cccn1` (centres undefined), the cytotoxicity at 10 µM was determined as 1.44%.

Regarding `CS(=O)(=O)c1ccc(CNC[C@H]2COCc3nc4ccccc4n32)cc1`, the cytotoxicity at 10 µM is -1.28%.

Take `CC(C)CNC(=O)c1cc2c(s1)CCN2Cc1cccnc1`: the cytotoxicity at 10 µM was -6.16%.

For `CC(C)C(=O)NC1COC2(CCN(C(=O)c3cccnc3)CC2)C1` (centres undefined), the cytotoxicity at 10 µM is 4.26%.

As for `CCN(C)c1ccc(CNS(=O)(=O)CC2CCCO2)cc1F` (centres undefined), the cytotoxicity at 10 µM was 11.9%.

As for `O=C(CSCC1CC1)N1CCc2[nH]nc(COc3ccccc3)c2C1`, the cytotoxicity at 10 µM was -7.01%.

Consider `CN1CCC(N[C@@H]2CO[C@H](CNC(=O)C3CCCC3)[C@H]2O)CC1`, for which the cytotoxicity at 10 µM is -4.63%.

Take `CCCS(=O)(=O)CC(=O)NC(C)c1cccc(-n2cccn2)c1` (centres undefined): the cytotoxicity at 10 µM turned out to be 6%.

In the case of `CCCS(=O)(=O)N1CCC2(CCC(=O)N(CCc3cccnc3)C2)CC1`, the cytotoxicity at 10 µM is -4.92%.

On to `Cc1nc(C2CCCN2Cc2cc(Cl)c3c(c2)OCO3)no1` (centres undefined), for which the cytotoxicity at 10 µM is 7.51%.

As for `CC(Cn1cccn1)NC(=O)Nc1nncs1` (centres undefined), the cytotoxicity at 10 µM was -1.86%.

On to `Cc1occc1C(=O)N1CCC2(CCCN(CC3CC3)C2=O)C1` (centres undefined), for which the cytotoxicity at 10 µM was -4.58%.

On to `NC(=O)CN1CC(O)c2ccccc2S1(=O)=O` (centres undefined), for which the cytotoxicity at 10 µM was determined as 4.37%.

In the case of `Cc1cnc(Nc2nccnc2C2CCN(C)CC2)s1`, the cytotoxicity at 10 µM came out at 2.52%.

In the case of `CN(C)C(=O)COCc1cncc2c1CCN(Cc1nccn1C)C2`, the cytotoxicity at 10 µM was -7.61%.

With `O=C(N1CCCC1)N1CCCC2(CCN(c3ccsc3)C2=O)C1` (centres undefined), the cytotoxicity at 10 µM was -74.1%.

For the compound `Cc1cnc2n(c1=O)CC(C(=O)Nc1cccc3cccnc13)CS2` (centres undefined), the cytotoxicity at 10 µM is -19.6%.

Turning to `CCc1nc(CNCC2CCCN2c2cccnn2)no1` (centres undefined), the cytotoxicity at 10 µM is -12.6%.

In the case of `Cc1noc(C)c1CN1CCc2nn(C(C)C)c(=O)cc2C1`, the cytotoxicity at 10 µM is -8.87%.

Take `Cc1ccc(CN2CCN(C(=O)c3ccc(Br)o3)CC2)cc1`: the cytotoxicity at 10 µM was determined as 1.16%.

Regarding `CN1CCc2[nH]cnc2C12CCN(Cc1ccc3nsnc3c1)CC2`, the cytotoxicity at 10 µM was found to be 5.05%.

On to `Cc1c(-c2nc3cc(S(=O)(=O)N4CCCC4)ccc3n2C)cnn1C`, for which the cytotoxicity at 10 µM is 2.2%.

Regarding `COCCN1C(=O)[C@@H]2CC[C@H]1CN(c1ncccn1)C2`, the cytotoxicity at 10 µM amounted to 7.01%.

For the compound `CCc1noc(C)c1C(=O)N1CCCN(Cc2csc(C)n2)CC1`, the cytotoxicity at 10 µM was -2.81%.

Take `COc1ccc(-c2nc(C(=O)NCC3CCOC3)cs2)cc1OC` (centres undefined): the cytotoxicity at 10 µM amounted to 2.39%.

Take `COc1cc(CN2CCN(c3cccc(OC)c3)C(=O)C2)cc(OC)c1`: the cytotoxicity at 10 µM is -11.7%.

In the case of `CCc1cnc(C)nc1NC(C)C(=O)Nc1cc(F)ccc1C` (centres undefined), the cytotoxicity at 10 µM is -0.682%.

For the compound `CCc1ccc(C(=O)NC2CCN(c3ccn(C)n3)C2)o1` (centres undefined), the cytotoxicity at 10 µM was -0.577%.

`CC(Cn1cccn1)NC(=O)c1ccsc1` (centres undefined): the cytotoxicity at 10 µM is -5.2%.

Turning to `c1nc(N2CCCC2)cnc1C1CCNCC1`, the cytotoxicity at 10 µM was -3.87%.

As to `CCC(NC(=O)C1CCN(S(C)(=O)=O)CC1)c1ccc(OC)c(C)c1` (centres undefined), the cytotoxicity at 10 µM was -10%.

For `CSC(C)C(=O)NS(=O)(=O)c1ccc(F)c(C(F)(F)F)c1` (centres undefined), the cytotoxicity at 10 µM is -6.52%.

Regarding `CCc1nc(CN(C)C(=O)c2ccc(OCCCOC)nc2)cs1`, the cytotoxicity at 10 µM is -19.5%.

Regarding `CC(C)[C@H](NC(=O)N1CCC(Cc2ccccc2)CC1)C(=O)O`, the cytotoxicity at 10 µM was -7.44%.

As to `O=C(C1CC1)N1CCC2(CCN2Cc2ccc(F)cc2)C1` (centres undefined), the cytotoxicity at 10 µM is 1.55%.

As to `Nc1cc2c(nn1)CCN(C(=O)c1ccc(Oc3cccnc3)cc1)C2`, the cytotoxicity at 10 µM was 6.27%.

With `Cc1cccc(CN(Cc2ccccn2)S(=O)(=O)N(C)C)c1`, the cytotoxicity at 10 µM was -1.74%.

As for `Cc1ncc(COc2cccc3c2NC(=O)CO3)s1`, the cytotoxicity at 10 µM is -3.13%.

`Cc1cccc(NC(C)C(=O)Nc2nccs2)c1` (centres undefined): the cytotoxicity at 10 µM was -0.524%.

For `Cc1nc(N)ncc1C(=O)N1CCCC(CCc2ccc(F)cc2)C1` (centres undefined), the cytotoxicity at 10 µM was -8.3%.

For `CCN(CCC1CCN(C(=O)NCc2nncn2CC)CC1)CC1CC1`, the cytotoxicity at 10 µM was -2.75%.

Consider `CCOCC1CN(C(=O)c2cccc(C)n2)Cc2cnn(C)c21` (centres undefined), for which the cytotoxicity at 10 µM was determined as 2.98%.

`CCn1cc(-c2cc(C(F)(F)F)nc(NC3CCCC3)n2)c(C)n1`: the cytotoxicity at 10 µM turned out to be 2.33%.

As to `Cc1cccc(N(CC(=O)N2CCCCC2)Cc2ccno2)c1`, the cytotoxicity at 10 µM stood at 3.1%.

`CN(CCNC(=O)Nc1ccn(C)n1)Cc1ccc(F)cc1`: the cytotoxicity at 10 µM stood at 8.16%.

Take `Cc1cnc(CN2CCCC2c2noc(C(C)C)n2)cn1` (centres undefined): the cytotoxicity at 10 µM was -15.1%.

Turning to `COC(=O)[C@H]1CN(C(C)=O)CCN1C(C)=O`, the cytotoxicity at 10 µM is -3.31%.

For the compound `Cc1ccc(C(=O)N2CCC3(CC(N(C)c4ccncn4)C3)C2)cn1` (centres undefined), the cytotoxicity at 10 µM was -6.11%.

As for `CCOc1ccccc1C(CC(=O)Nc1ccccc1)NC(C)=O` (centres undefined), the cytotoxicity at 10 µM is -2.86%.

Regarding `CC(=O)NCC(=O)N1CCc2nc(C)nc(C)c2CC1`, the cytotoxicity at 10 µM was -12%.

In the case of `CCN(CC)C(=O)Nc1cccc(Oc2ccccn2)c1`, the cytotoxicity at 10 µM was 8.12%.

Take `Cn1cc(CN2CCOCC3(C2)CN(c2ccccc2)C(=O)CO3)cn1` (centres undefined): the cytotoxicity at 10 µM was found to be 0.436%.

Regarding `O=C(NC(CC(F)(F)F)c1ccc(Cl)cc1)c1nc(=O)[nH][nH]1` (centres undefined), the cytotoxicity at 10 µM is -5.11%.

`Cc1cnn(C2CCCN(C(=O)Cc3ccc4c(c3)CCO4)C2)c1` (centres undefined): the cytotoxicity at 10 µM is -5.83%.

As to `COC(=O)C1CCN(C(=O)Nc2cc(-n3cccc3)ccc2F)CC1`, the cytotoxicity at 10 µM was found to be 5.44%.

In the case of `COCCNC(=O)C(C)n1nc(-c2ccco2)cc(N)c1=O` (centres undefined), the cytotoxicity at 10 µM is 2.62%.

In the case of `Cc1nc(C)c(C(=O)NCC(c2ccccc2Cl)N2CCOCC2)s1` (centres undefined), the cytotoxicity at 10 µM amounted to 1.4%.

`Cc1ncc(CN2CCC(c3ccnn3C)CC2)n1-c1ccccc1`: the cytotoxicity at 10 µM was determined as 19.1%.

As to `Cn1cncc1CN1CCCC1c1cncc(Oc2ccc(Cl)cc2)n1` (centres undefined), the cytotoxicity at 10 µM was 11%.

For the compound `COc1ccc(-c2csc(N)c2C#N)cc1`, the cytotoxicity at 10 µM is 4.07%.

As to `CCOC(=O)N1CCc2ccccc2C12CCNCC2`, the cytotoxicity at 10 µM stood at 1.15%.

Consider `O=C(NCc1cc(O)ncn1)C1COc2ccccc2C1` (centres undefined), for which the cytotoxicity at 10 µM is -9.76%.

On to `COCC1c2c(cnn2C)CCN1Cc1ccco1` (centres undefined), for which the cytotoxicity at 10 µM is 2.32%.

Turning to `CCN(C)S(=O)(=O)NCC(O)c1c(Cl)cccc1Cl` (centres undefined), the cytotoxicity at 10 µM was 8.17%.

Turning to `Cc1cc(NC(=O)CN2CCCC2c2noc(C(C)C)n2)no1` (centres undefined), the cytotoxicity at 10 µM is -14.3%.

Regarding `O=C(O)C1(O)CCN(c2ccnc3c(C(F)(F)F)cccc23)CC1`, the cytotoxicity at 10 µM turned out to be 5.56%.

With `CC(NCc1ccc(F)cc1)c1ccc2[nH]c(=O)[nH]c2c1` (centres undefined), the cytotoxicity at 10 µM is -9.93%.

For `Cc1ccc(NC(=O)c2nc3c(s2)CCCN3C(=O)C2CC2)cn1`, the cytotoxicity at 10 µM was found to be 10.5%.

Take `CC(NC(=O)NC1CCN(Cc2ccncc2)CC1)c1cccc(F)c1` (centres undefined): the cytotoxicity at 10 µM is -12.5%.

For the origin of these results see ChEMBL document CHEMBL4513216, “Probing the Open Global Health Chemical Diversity Library for Multistage-Active Starting Points for Next-Generation Antimalarials” (ACS Infect Dis, 2020).
